Reference: ChEMBL document CHEMBL3822384, “2-(3-Methoxyphenyl)quinazoline Derivatives: A New Class of Direct Constitutive Androstane Receptor (CAR) Agonists” (J Med Chem, 2016)
The source made the active and inactive calls. The rule behind the calls is not given here.

Assays:
[1] = molecular target: T1, Nuclear receptor subfamily 1 group I member 3 (Homo sapiens, UniProt Q14994); assay: Agonist activity at CAR in human primary hepatocytes assessed as upregulation of MDR/ABCB1 mRNA expression at 10 uM after 24 hrs by qRT-PCR method; assay type: cell-based, Hepatocyte
T1 sequence (Q14994 whole entry): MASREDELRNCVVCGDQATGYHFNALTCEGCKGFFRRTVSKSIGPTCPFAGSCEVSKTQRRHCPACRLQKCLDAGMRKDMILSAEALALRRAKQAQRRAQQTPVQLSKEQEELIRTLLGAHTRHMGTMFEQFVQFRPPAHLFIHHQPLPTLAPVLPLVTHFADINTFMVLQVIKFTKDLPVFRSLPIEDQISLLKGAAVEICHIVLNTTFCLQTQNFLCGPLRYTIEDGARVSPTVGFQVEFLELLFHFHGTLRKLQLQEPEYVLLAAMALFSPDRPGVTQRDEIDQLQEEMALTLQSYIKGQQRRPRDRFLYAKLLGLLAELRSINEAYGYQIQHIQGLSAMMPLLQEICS

[2] = molecular target: T1, Nuclear receptor subfamily 1 group I member 3; assay: Agonist activity at CAR expressed in human HepG2 cells after 24 hrs by CYP3A4-luciferase reporter gene assay; assay type: cell-based; settings: hepg2, 24 h
Method in brief: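 HepG2 cells co-transfected with CYP3A4-luc, wild-type CAR vector and pRL-TK; 24 h stabilization, then compound or DMSO (0.1%, v/v) for 24 h, with parallel androstenol (5 µM) treatment to suppress basal activity. Dual firefly/Renilla luciferase read; fold induction over vehicle (set to 1), means of three independent experiments.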

PXR (NR1I2) = molecular target: T2, PXR (NR1I2) (Homo sapiens, UniProt O75469); assay: (§1) Agonist activity at PXR expressed in human HepG2 cells after 24 hrs by p3A4-luciferase reporter gene assay; settings: human, HepG2 cells expressing PXR
T2 sequence (O75469 whole entry): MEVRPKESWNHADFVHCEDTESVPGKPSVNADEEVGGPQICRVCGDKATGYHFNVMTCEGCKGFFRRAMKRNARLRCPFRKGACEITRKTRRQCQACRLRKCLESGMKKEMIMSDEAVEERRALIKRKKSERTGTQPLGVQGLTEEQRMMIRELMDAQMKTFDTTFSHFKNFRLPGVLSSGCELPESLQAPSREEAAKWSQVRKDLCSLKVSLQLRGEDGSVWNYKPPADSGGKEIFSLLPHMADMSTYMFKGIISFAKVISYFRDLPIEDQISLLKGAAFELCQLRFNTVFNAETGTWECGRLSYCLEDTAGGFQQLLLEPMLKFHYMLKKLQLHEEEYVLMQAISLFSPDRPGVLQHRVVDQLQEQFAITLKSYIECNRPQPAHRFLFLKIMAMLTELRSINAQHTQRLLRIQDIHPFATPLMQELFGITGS

[3] = molecular target: T3, Nuclear receptor subfamily 1 group I member 2 (Homo sapiens, UniProt O75469); assay: as §1
T3 sequence (O75469 whole entry): T2 sequence (O75469 whole entry)

Vitamin D3 receptor = molecular target: T4, Vitamin D3 receptor (Homo sapiens, UniProt P11473); assay: Agonist activity at VDR expressed in human HuH7 cells after 24 hrs by pDR3-luciferase reporter gene assay; assay type: cell-based, Huh-7
T4 sequence (P11473 whole entry): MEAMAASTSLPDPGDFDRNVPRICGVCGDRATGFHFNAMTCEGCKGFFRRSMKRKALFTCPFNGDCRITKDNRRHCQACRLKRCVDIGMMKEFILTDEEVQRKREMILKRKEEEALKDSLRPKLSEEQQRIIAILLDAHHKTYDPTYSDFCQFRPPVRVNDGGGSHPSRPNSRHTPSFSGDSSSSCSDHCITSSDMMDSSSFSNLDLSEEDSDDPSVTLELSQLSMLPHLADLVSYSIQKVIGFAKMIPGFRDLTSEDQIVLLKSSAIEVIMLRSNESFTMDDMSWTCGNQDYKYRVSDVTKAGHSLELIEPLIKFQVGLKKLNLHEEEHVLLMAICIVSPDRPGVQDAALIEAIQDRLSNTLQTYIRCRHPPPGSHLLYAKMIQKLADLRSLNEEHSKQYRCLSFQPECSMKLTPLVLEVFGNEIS

Cytochrome P450 2D6 = Cytochrome P450 2D6 (Homo sapiens, UniProt P10635); assay: Inhibition of recombinant human CYP2D6 by P450-Glo luminescence assay; assay type: ADME
Cytochrome P450 2D6, sequence (P10635 whole entry): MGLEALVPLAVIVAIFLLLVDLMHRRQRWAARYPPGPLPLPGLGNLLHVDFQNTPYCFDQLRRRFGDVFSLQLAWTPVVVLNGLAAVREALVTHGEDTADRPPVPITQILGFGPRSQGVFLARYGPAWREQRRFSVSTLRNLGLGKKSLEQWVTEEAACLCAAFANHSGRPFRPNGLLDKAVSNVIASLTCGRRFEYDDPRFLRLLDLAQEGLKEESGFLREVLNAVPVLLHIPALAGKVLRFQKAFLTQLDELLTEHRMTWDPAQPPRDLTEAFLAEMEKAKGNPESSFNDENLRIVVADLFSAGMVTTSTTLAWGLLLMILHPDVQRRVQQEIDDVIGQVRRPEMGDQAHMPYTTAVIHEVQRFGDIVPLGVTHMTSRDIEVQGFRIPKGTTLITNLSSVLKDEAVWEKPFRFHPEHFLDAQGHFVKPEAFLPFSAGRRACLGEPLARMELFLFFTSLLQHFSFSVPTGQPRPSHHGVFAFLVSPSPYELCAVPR

HepG2 = assay: Cytotoxicity against human HepG2 cells assessed as cell viability after 24 hrs by MTS assay; assay type: cell-based; settings: hepg2, 24 h
Cytochrome P450 2B6 = molecular target: T5, Cytochrome P450 2B6 (Homo sapiens, UniProt P20813); assay: Inhibition of recombinant human CYP2B6 by P450-Glo luminescence assay; assay type: ADME
T5 sequence (P20813 whole entry): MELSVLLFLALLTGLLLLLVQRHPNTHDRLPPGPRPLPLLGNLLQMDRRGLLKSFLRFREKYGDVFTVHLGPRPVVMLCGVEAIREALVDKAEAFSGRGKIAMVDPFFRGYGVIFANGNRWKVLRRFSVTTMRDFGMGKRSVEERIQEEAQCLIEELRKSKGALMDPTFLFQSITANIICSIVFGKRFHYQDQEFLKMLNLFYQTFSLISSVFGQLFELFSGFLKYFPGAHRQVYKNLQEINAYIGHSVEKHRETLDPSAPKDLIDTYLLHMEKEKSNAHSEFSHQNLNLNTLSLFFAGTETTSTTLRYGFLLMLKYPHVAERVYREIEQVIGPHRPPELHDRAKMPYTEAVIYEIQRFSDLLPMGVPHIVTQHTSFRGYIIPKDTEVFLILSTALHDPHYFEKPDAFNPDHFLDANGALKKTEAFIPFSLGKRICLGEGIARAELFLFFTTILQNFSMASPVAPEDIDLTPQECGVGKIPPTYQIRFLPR

[4] = molecular target: T6, Vitamin D3 receptor (Homo sapiens) (UniProt P11473); assay: Agonist activity at VDR in human primary hepatocytes assessed as upregulation of MDR/ABCB1 mRNA expression at 10 uM after 24 hrs by qRT-PCR method; assay type: cell-based; settings: Hepatocyte
T6 sequence (whole entry): T4 sequence (P11473 whole entry)

[5] = molecular target: T1, Nuclear receptor subfamily 1 group I member 3; assay: Agonist activity at human CAR expressed in human HepG2 cells assessed as induction of CYP2B6 mRNA expression at 1 to 10 uM after 24 hrs by qRT-PCR method; assay type: cell-based; settings: hepg2, 24 h
[6] = molecular target: T1, Nuclear receptor subfamily 1 group I member 3; assay: Agonist activity at human CAR expressed in human HepG2 cells assessed as induction of CYP2B6 mRNA expression at 1 to 5 uM after 24 hrs by qRT-PCR method; assay type: cell-based; settings: hepg2, 24 h

Structure (SMILES)	Activity [1]	Activity [2]	Emax at 24 h (PXR (NR1I2))	EC50 [3]	EC50 (Vitamin D3 receptor)	IC50 (Cytochrome P450 2D6; read-out: IC50)	Activity (HepG2)	IC50 (Cytochrome P450 2B6)	Activity [4]	IC50 (Cytochrome P450 2D6)	Activity [5]	Activity [6]
COc1cccc(-c2nc(SC)c3ccccc3n2)c1	Active	Dose-dependent effect	> 250%	> 3.5 µM	> 3 µM	17.3 µM	Non-toxic	31.8 µM	Active	–	–	–
COc1cccc(-c2nc(OC)c3ccccc3n2)c1	Active	Dose-dependent effect	> 250%	> 3 µM	1.95 µM	–	Non-toxic	36.2 µM	Active	Not Active	Active	–
COc1cccc(-c2nc3ccccc3c(=S)[nH]2)c1	Active	Dose-dependent effect	165%	0.86 µM	0.51 µM	–	Non-toxic	35.7 µM	Active	Not Active	–	Active
